Assay results taken from article PMC4486249 (Journal of medicinal chemistry, 2010).
Entries after “also recorded” stand apart in the source; their conditions may differ. Where a SMILES comes first, the peptide text is derived from it.

How the values were obtained:
[1] = test system: HIV-1HXB2 in MT-4 Luc cells; assay: MT-4 Luc assay, protection from HIV-1-induced cell death; type: cell-based; conditions: for IC50 of inhibition of HIV-1 replication in cells: MT-4 Luc cell system, in words; for inhibitory effect against HIV-1 replication: MT-4 Luc cells infected with HIV-1, luciferase signal, various concentrations (Figure 4)
RT-associated RNase H = RT-associated RNase H (Human immunodeficiency virus type 1 group M subtype B, UniProt P04585); assay: RT-associated RNase H activity assay; type: biochemical, HIV-1
[2] = test system: X4-tropic HIV-1HXB2 on MT-4 cells; assay: HIV-1 replication kinetics in MT-4 cells; type: cell-based; conditions: 0.5 μM peptide, replication kinetics (Figure 5B)
In short: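 MT-4 cells (1×10^5) were exposed to HIV-1HXB2-containing culture supernatant (ca. 0.2-50 ng p24) for 30 min at room temperature, then washed and cultured with or without 0.5 μM test peptide. Supernatants were collected at several time points, with cells passaged if necessary. Replication was read out as p24 antigen levels measured by ELISA.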

MT-4 Luc cells = conditions: MT-4 Luc system (Figure 4)

CC[C@H](C)[C@H](NC(C)=O)C(=O)N[C@@H](Cc1c[nH]cn1)C(=O)N[C@@H](Cc1ccccc1)C(=O)N[C@@H](CCCNC(=N)N)C(=O)N[C@H](C(=O)NCC(=O)N[C@@H](CCCNC(=N)N)C(=O)N[C@@H](CCCNC(=N)N)C(=O)N[C@@H](CCCNC(=N)N)C(=O)N[C@@H](CCCNC(=N)N)C(=O)N[C@@H](CCCNC(=N)N)C(=O)N[C@@H](CCCNC(=N)N)C(=O)N[C@@H](CCCNC(=N)N)C(=O)N[C@@H](CCCNC(=N)N)C(N)=O)[C@@H](C)CC [Vpr-2 R8] (Ac-IHFRIGRRRRRRRR-NH2)
anti-HIV-1 activity ([1]; MT-4 Luc cells, below concentrations of 20 μM): no significant anti-HIV-1 activity

CC(=O)N[C@@H](CC(C)C)C(=O)N[C@@H](CCC(N)=O)C(=O)N[C@@H](CCC(N)=O)C(=O)N[C@@H](CC(C)C)C(=O)N[C@@H](CC(C)C)C(=O)N[C@@H](Cc1ccccc1)C(=O)N[C@@H](CCCNC(=N)N)C(=O)N[C@@H](CCCNC(=N)N)C(=O)N[C@@H](CCCNC(=N)N)C(=O)N[C@@H](CCCNC(=N)N)C(=O)N[C@@H](CCCNC(=N)N)C(=O)N[C@@H](CCCNC(=N)N)C(=O)N[C@@H](CCCNC(=N)N)C(=O)N[C@@H](CCCNC(=N)N)C(N)=O [Vpr-1 R8] (Ac-LQQLLFRRRRRRRR-NH2)
antiviral effect ([1]; MT-4 Luc cells, at a concentration of 20 μM): weak antiviral effect

CC[C@H](C)[C@H](NC(=O)[C@H](CCCNC(=N)N)NC(=O)[C@H](Cc1ccccc1)NC(=O)[C@H](Cc1cnc[nH]1)NC(=O)[C@@H](NC(=O)[C@H](Cc1ccccc1)NC(=O)[C@H](CC(C)C)NC(=O)[C@H](CC(C)C)NC(=O)[C@H](CCC(N)=O)NC(=O)[C@H](CCC(N)=O)NC(=O)[C@H](CC(C)C)NC(C)=O)[C@@H](C)CC)C(=O)NCC(=O)N[C@@H](CCCNC(=N)N)C(=O)N[C@@H](CCCNC(=N)N)C(=O)N[C@@H](CCCNC(=N)N)C(=O)N[C@@H](CCCNC(=N)N)C(=O)N[C@@H](CCCNC(=N)N)C(=O)N[C@@H](CCCNC(=N)N)C(=O)N[C@@H](CCCNC(=N)N)C(=O)N[C@@H](CCCNC(=N)N)C(N)=O [Vpr-3 R8]
IC50 (RT-associated RNase H): > 500 nM | IC50 of inhibition of HIV-1 replication in cells [1]: submicromolar | inhibitory effect against HIV-1 replication [1]: significant inhibitory effects | replication of HIV-1HXB2 [2]: quite low; also recorded: extensively suppressed | cytotoxicity, comparison (MT-4 Luc cells): less cytotoxic than Vpr-4 R8

CC[C@H](C)[C@H](NC(=O)[C@H](C)NC(=O)[C@H](CCC(=O)O)NC(C)=O)C(=O)N[C@H](C(=O)N[C@@H](CCCNC(=N)N)C(=O)N[C@H](C(=O)N[C@@H](CC(C)C)C(=O)N[C@@H](CCC(N)=O)C(=O)N[C@@H](CCC(N)=O)C(=O)N[C@@H](CC(C)C)C(=O)N[C@@H](CC(C)C)C(=O)N[C@@H](Cc1ccccc1)C(=O)N[C@H](C(=O)N[C@@H](Cc1c[nH]cn1)C(=O)N[C@@H](Cc1ccccc1)C(=O)N[C@@H](CCCNC(=N)N)C(=O)N[C@H](C(=O)NCC(=O)N[C@@H](CCCNC(=N)N)C(=O)N[C@@H](CCCNC(=N)N)C(=O)N[C@@H](CCCNC(=N)N)C(=O)N[C@@H](CCCNC(=N)N)C(=O)N[C@@H](CCCNC(=N)N)C(=O)N[C@@H](CCCNC(=N)N)C(=O)N[C@@H](CCCNC(=N)N)C(=O)N[C@@H](CCCNC(=N)N)C(N)=O)[C@@H](C)CC)[C@@H](C)CC)[C@@H](C)CC)[C@@H](C)CC [Vpr-4 R8]
IC50 (RT-associated RNase H): > 500 nM | IC50 of inhibition of HIV-1 replication in cells [1]: submicromolar | inhibitory effect against HIV-1 replication [1]: significant inhibitory effects
